Key:
[1] = Cmax in male beagle dog plasma at 10 mg/kg, po administered as single dose by LC-MS/MS analysis; type: ADME, organism-based, Canis lupus familiaris; design: dose 10 mg/kg, dosed compound name [14C]lixivaptan, route oral
Summary of the method: (§1)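 Four male beagles were fasted 18 h and gavaged once with 10 mg/kg (2 ml/kg) [14C]lixivaptan as a 5.0 mg/ml water/pluronic F68 suspension. Jugular K2EDTA blood was sampled from 0.25 to 168 h. Plasma total radioactivity was counted by LSC as ng-equiv/ml and lixivaptan by validated LC-MS/MS. Noncompartmental Cmax, t1/2 and trapezoidal AUC were derived.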

[2] = Tmax in male Sprague-Dawley rat plasma at 10 mg/kg, po administered as single dose via gavage by LC-MS/MS analysis; type: ADME, organism-based; design: dose 10 mg/kg, dosed compound name [14C]lixivaptan, route oral
Summary of the method: (§2)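 Jugular-vein cannulated SD rats (5/gender) given gavage [14C]drug 10 mg/kg in pluronic F68/water; K2EDTA blood 0.25-168 h with donor blood replacement. Parent by validated LC-MS/MS, radioactivity by LSC; Tmax observed; t1/2 = 0.693/kel by terminal log-linear regression.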

[3] = Cmax in female Sprague-Dawley rat plasma at 10 mg/kg, po administered as single dose; type: ADME, organism-based; design: dose 10 mg/kg, dosed compound name [14C]lixivaptan, route oral
Summary of the method: (§3)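 Jugular-cannulated Sprague-Dawley rats (5/gender) were fasted 18 h and gavaged once with 10 mg/kg [14C]lixivaptan suspended in water/pluronic F68. K2EDTA blood was taken at 0.25–168 h, with donor blood replaced from 1 h on. Total radioactivity was read by LSC (ng-equiv/ml) and parent by validated LC-MS/MS. Noncompartmental Cmax, log-linear kel and trapezoidal AUC followed.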

[4] = Tmax in human plasma at 100 mg, po administered as single dose by LC-MS/MS analysis; type: ADME, organism-based; design: dosed compound name [14C]lixivaptan
Summary of the method: (§4)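 Single oral 100 mg [14C]drug to healthy male volunteers; plasma at 0.25-144 h. Parent by validated LC-MS/MS, total radioactivity by LSC as ng-equiv/ml; Tmax from observed data; t1/2 = 0.693/kel from log-linear terminal regression.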

[5] = AUC(0 to infinity) in female Sprague-Dawley rat plasma at 10 mg/kg, po administered as single dose via gavage by LC-MS/MS analysis; type: ADME, organism-based; design: time infinity, dose 10 mg/kg, dosed compound name [14C]lixivaptan, route oral; summary of the method: as §3
[6] = Half life in male Sprague-Dawley rat plasma at 10 mg/kg, po administered as single dose via gavage by LC-MS/MS analysis; type: ADME, organism-based; design: dose 10 mg/kg, dosed compound name [14C]lixivaptan, route oral; summary of the method: as §2
[7] = Half life in male beagle dog plasma at 10 mg/kg, po administered as single dose by LC-MS/MS analysis; type: ADME, organism-based, Canis lupus familiaris; design: dose 10 mg/kg, dosed compound name [14C]lixivaptan, route oral
Summary of the method: (§5)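 Male beagles given 10 mg/kg [14C]drug oral suspension; jugular K2EDTA blood at 0.25-168 h. Parent by validated LC-MS/MS, total radioactivity by LSC; Tmax observed; t1/2 = 0.693/kel from terminal log-linear regression.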

[8] = AUC(0 to infinity) in human plasma at 100 mg, po administered as single dose by LC-MS/MS analysis; type: ADME, organism-based; design: dose 100 mg, route oral, time infinity, dosed compound name [14C]lixivaptan
Summary of the method: (§6)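 Fasted healthy males took one oral 100 mg (200 µCi) [14C]lixivaptan dose. Plasma was drawn from predose to 144 h. Total radioactivity was measured by LSC and converted to ng-equiv/ml via the dose specific activity; lixivaptan by validated LC-MS/MS. Noncompartmental analysis: Cmax observed; kel by log-linear regression; AUC0-t by linear trapezoid; extrapolation as Cest/kel.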

[9] = AUC(0 to t) in male Sprague-Dawley rat plasma at 10 mg/kg, po administered as single dose via gavage by LC-MS/MS analysis; type: ADME, organism-based; design: dose 10 mg/kg, dosed compound name [14C]lixivaptan, route oral; summary of the method: as §3
[10] = Half life in female Sprague-Dawley rat plasma at 10 mg/kg, po administered as single dose via gavage by LC-MS/MS analysis; type: ADME, organism-based; design: dose 10 mg/kg, dosed compound name [14C]lixivaptan, route oral; summary of the method: as §2
[11] = Half life in human plasma at 100 mg, po administered as single dose by LC-MS/MS analysis; type: ADME, organism-based; design: dosed compound name [14C]lixivaptan; summary of the method: as §4
[12] = AUC(0 to infinity) in male beagle dog plasma at 10 mg/kg, po administered as single dose by LC-MS/MS analysis; type: ADME, organism-based, Canis lupus familiaris; design: time infinity, dose 10 mg/kg, dosed compound name [14C]lixivaptan, route oral; summary of the method: as §1
[13] = Tmax in male beagle dog plasma at 10 mg/kg, po administered as single dose by LC-MS/MS analysis; type: ADME, organism-based, Canis lupus familiaris; design: dose 10 mg/kg, dosed compound name [14C]lixivaptan, route oral; summary of the method: as §5
[14] = Tmax in female Sprague-Dawley rat plasma at 10 mg/kg, po administered as single dose via gavage by LC-MS/MS analysis; type: ADME, organism-based; design: dose 10 mg/kg, dosed compound name [14C]lixivaptan, route oral; summary of the method: as §2
[15] = AUC(0 to t) in human plasma at 100 mg, po administered as single dose by LC-MS/MS analysis; type: ADME, organism-based; design: dosed compound name [14C]lixivaptan; summary of the method: as §6
[16] = Cmax in human plasma at 100 mg, po administered as single dose by LC-MS/MS analysis; type: ADME, organism-based; design: dose 100 mg, route oral, dosed compound name [14C]lixivaptan; summary of the method: as §6
[17] = Cmax in male Sprague-Dawley rat plasma at 10 mg/kg, po administered as single dose via gavage by LC-MS/MS analysis; type: ADME, organism-based; design: dose 10 mg/kg, dosed compound name [14C]lixivaptan, route oral; summary of the method: as §3
[18] = AUC(0 to t) in female Sprague-Dawley rat plasma at 10 mg/kg, po administered as single dose via gavage by LC-MS/MS analysis; type: ADME, organism-based; design: dose 10 mg/kg, dosed compound name [14C]lixivaptan, route oral; summary of the method: as §3
[19] = AUC(0 to infinity) in male Sprague-Dawley rat plasma at 10 mg/kg, po administered as single dose via gavage by LC-MS/MS analysis; type: ADME, organism-based; design: time infinity, dose 10 mg/kg, dosed compound name [14C]lixivaptan, route oral; summary of the method: as §3
[20] = tested on: Homo sapiens; experiment: Drug concentration at steady state in human at 100 mg, po qd for 7 days by LC/MS/MS analysis; type: ADME, organism-based; design: dosed compound name Lixivaptan; conditions: in vivo, 168 h
Summary of the method: (§7)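 Phase 1 human study with lixivaptan 100 mg orally once daily and blood taken on the final day. Parent and two abundant metabolites were quantified in plasma with a validated LC-MS/MS assay.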

[21] = AUC at steady state in human at 100 mg, po qd for 7 days by LC/MS/MS analysis; type: ADME, organism-based; design: dosed compound name Lixivaptan; conditions: plasma; summary of the method: as §7
[22] = AUC(0 to t) in male beagle dog plasma at 10 mg/kg, po administered as single dose by LC-MS/MS analysis; type: ADME, organism-based, Canis lupus familiaris; design: dose 10 mg/kg, dosed compound name [14C]lixivaptan, route oral; summary of the method: as §1

Cmax [1]: 759 ng/mL
Tmax [2]: 48 min
Cmax [3]: 338 ng/mL
Tmax [4]: 42 min
AUC(0-inf) [5]: 1890 ng·h/mL
half-life [6]: 78 min
half-life [7]: 528 min
AUC(0-inf) [8]: 1570 ng·h/mL
AUC(0-t) [9]: 140 ng·h/mL
half-life [10]: 252 min
half-life [11]: 586 min
AUC(0-inf) [12]: 4870 ng·h/mL
Tmax [13]: 48 min
Tmax [14]: 48 min
AUC(0-t) [15]: 1540 ng·h/mL
Cmax [16]: 437 ng/mL
Cmax [17]: 91 ng/mL
AUC(0-t) [18]: 1530 ng·h/mL
AUC(0-inf) [19]: 219 ng·h/mL
Css [20]: 514 ng/mL
AUC at 168 h [21]: 2960 ng·h/mL
AUC(0-t) [22]: 4700 ng·h/mL
SMILES: Cc1ccc(F)cc1C(=O)Nc1ccc(C(=O)N2Cc3cccn3Cc3ccccc32)c(Cl)c1 [LIXIVAPTAN]
